Assay results from different studies.
Compare with care: the assays were run in different laboratories. pKd: −log10 of the molar value.
Observed: binding
PIKFYVE: 1-phosphatidylinositol 3-phosphate 5-kinase (PIKFYVE, Homo sapiens, UniProt Q9Y2I7)
PIK3CB: Phosphatidylinositol 4,5-bisphosphate 3-kinase catalytic subunit beta isoform (PIK3CB, Homo sapiens, UniProt P42338)
mnmE: mnmE (Escherichia coli, UniProt P25522)
UCK2: Uridine-cytidine kinase 2 (UCK2, Homo sapiens, UniProt Q9BZX2)

| Structure (SMILES) | target | test | setting | pKd |
| --- | --- | --- | --- | --- |
| c1cncc(-c2cccc(Nc3nccc(NC4CCCCC4)n3)c2)c1 | Interleukin-1 receptor-associated kinase 3 (IRAK3, Homo sapiens, UniProt Q9Y616) | competition with immobilised ligand | – | 5.85 |
| COc1ccc2[nH]c(C(=O)O)c(/C=C/C(=O)c3ccncc3)c2c1 | PIKFYVE | competition with immobilised ligand | – | 7.34 |
| C=CC(=O)N1CCC(C(=O)N(C)CC(=O)N2CCN(c3nc(-c4cnc(N)nc4C(F)F)nc(N4CCOCC4)n3)CC2)CC1 | PIK3CB | – | – | 8.44 |
| CO[C@H]1O[C@H](CO)[C@@H](O)[C@H](O)[C@@H]1O | ZG16 (Homo sapiens, UniProt O60844) | NMR | – | 1.82 |
| CCOc1ccc2[nH]c(C)c(/C=C/C(=O)c3ccncc3)c2c1 | PIKFYVE | competition with immobilised ligand | – | 7.64 |
| COc1ccc(Nc2nnc(-c3ccc(C(=O)NO)cc3)o2)cc1 | Glycogen synthase kinase-3 beta (GSK3B, Homo sapiens, UniProt P49841) | SPR | – | 6.00 |
| CN1c2c([nH]c(N)nc2=O)NC[C@@H]1CNc1ccc(C(=O)N[C@@H](CCC(=O)O)C(=O)O)cc1 | mnmE | ITC | pH 7.5 | 5.96 |
| O=c1ccn([C@@H]2O[C@H](CO)[C@@H](O)[C@H]2O)c(=O)[nH]1 | UCK2 | fluorescence | – | 8.24 |
| Cc1[nH]c2ccc(OC(C)C)cc2c1/C=C/C(=O)c1ccncc1 | PIKFYVE | competition with immobilised ligand | – | 7.29 |
| [N-]=[N+]=N[C@@H]1[C@H](O)[C@@H](CO)O[C@H]1n1ccc(=O)[nH]c1=O | UCK2 | fluorescence | – | 7.87 |
| CCC(=O)N1CCC(C(=O)N(C)CC(=O)N2CCN(c3nc(-c4cnc(N)nc4C(F)F)nc(N4CCOCC4)n3)CC2)CC1 | PIK3CB | – | – | 8.11 |
| CC(=O)O[C@H]1C(O)O[C@H](COP(=O)(O)OP(=O)(O)OC[C@H]2O[C@@H](n3cnc4c(N)ncnc43)[C@H](O)[C@@H]2O)[C@H]1O (stereo partly shown) | NAD-dependent histone deacetylase SIR2 (Saccharomyces cerevisiae S288c, UniProt P06700) | SPR | – | 6.52 |
| Nc1nc(=O)c2c([nH]1)NC[C@H](CNc1ccc(C(=O)N[C@@H](CCC(=O)O)C(=O)O)cc1)N2C=O | mnmE | ITC | pH 7.5 | 6.59 |
| Cc1cnc(-c2ccc(-c3ccc(NC(=O)Nc4c(F)cc(F)cc4F)cc3F)c3c2C(=O)NC3)[nH]1 | Dual specificity mitogen-activated protein kinase kinase 1 (MAP2K1, Homo sapiens, UniProt Q02750) | competition with immobilised ligand | – | 7.64 |
| Nc1nc2c(c(=O)[nH]1)N1CN(c3ccc(C(=O)N[C@@H](CCC(=O)O)C(=O)O)cc3)C[C@H]1CN2 | mnmE | ITC | pH 7.5 | 6.51 |
| Cc1cc2nc3c(=O)[nH]c(=O)nc-3n(C[C@H](O)[C@H](O)[C@H](O)COP(=O)(O)OP(=O)(O)OC[C@H]3O[C@@H](n4cnc5c(N)ncnc54)[C@H](O)[C@@H]3O)c2cc1C | LRP1 (Homo sapiens, UniProt Q07954) | – | lysate | 4.36 |
